# Calls of active or inactive are those of the source. The rule behind the calls is not given here.
# How the values were obtained:
# [1] = Hepatotoxicity in BALB/c mouse assessed as effect on serum ALT level at 50 to 100 mg/kg, ig administered for 14 days; assay type: toxicity, organism-based; details: in vivo, po, 336 h, dose 50-100 mg/kg, time 14 day
# Outline: (§1)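 BALB/c mice, 10 per group, gavaged daily for 14 days at 50 or 100 mg/kg; blank control group included. Hair, behaviour and neurological signs (fremitus, convulsion, spasm, gait disturbance) were observed. At day 14, mice were weighed and given routine blood tests and serum biochemistry (ALT, AST, urea, creatinine; n = 10). Liver and kidney were examined on paraffin-embedded histology sections.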
# [2] = Apparent permeability across apical to basolateral side in human Caco-2 cells at 10 uM incubated for 2 hrs LC-MS/MS analysis; assay type: ADME, cell-based; details: Caco-2
# Outline: (§2)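 Caco-2 monolayers, apical to basolateral direction. Plates preincubated 30 min at 37 °C, then exposed to 10 µM compound for 2 h at 37 °C without shaking. Donor and receiver samples were quenched, centrifuged and measured by LC/MS/MS, in duplicate. Papp calculated from receiver concentration, area and time. Monolayer integrity checked by TEER and by Lucifer yellow leakage (30 min, 37 °C, ex 485/em 530 nm).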
# [3] = tested on: Rattus norvegicus; test: Antiosteoporotic activity in Sprague-Dawley rat model of OVX-induced bone loss assessed as narrowed gap between trabeculae at 30 mg/kg, ig administered for 3 months with 1 day break after 6 consecutive days administration; assay type: functional, organism-based
# Outline: (§3)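 Female SD rats given bilateral ovariectomy (sham: fat tissue removed instead), adapted 1 week beforehand; dosing began on postoperative day 10, n = 10 per group. Test drugs as 3 mg/mL suspension by gavage; raloxifene hydrochloride at 0.5 mg/mL. Controls got water. Tetracycline 30 mg/kg ip 16 and 3 days before euthanasia. Tibia stained sections give trabecular morphology and TBV%. BMD of L4-6 measured by densitometry under pentobarbital 45 mg/kg anaesthesia. Reported as mean ± SD.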
# [4] = Toxicity in BALB/c mouse assessed as muscle spasm at 50 to 100 mg/kg, ig administered for 14 days; assay type: organism-based; details: in vivo, po, 336 h, dose 50-100 mg/kg, time 14 day; outline: as §1
# [5] = Renal toxicity in BALB/c mouse assessed as effect on serum urea level at 50 to 100 mg/kg, ig administered for 14 days; assay type: organism-based; details: in vivo, po, 336 h, dose 50-100 mg/kg, time 14 day; outline: as §1
# [6] = Solubility in PBS buffer at pH 7.4 assessed as precipitation of compound at 10000 nM; assay type: physicochemical; details: pH 7.4, 10 µM
# [7] = tested on: Rattus norvegicus; test: Antiosteoporotic activity in Sprague-Dawley rat model of OVX-induced bone loss assessed as increase in trabecular bone volume at 30 mg/kg, ig administered for 3 months with 1 day break after 6 consecutive days administration; assay type: functional, organism-based; outline: as §3
# [8] = tested on: Rattus norvegicus; test: Antiosteoporotic activity in Sprague-Dawley rat model of OVX-induced bone loss assessed as increase in trabecular bone mineral density at 30 mg/kg, ig administered for 3 months with 1 day break after 6 consecutive days administration; assay type: functional, organism-based; outline: as §3
# [9] = Permeability across apical to basolateral side in human Caco-2 cells assessed as transepithelial electrical resistance at 10 uM incubated for 2 hrs LC-MS/MS analysis; assay type: ADME, cell-based; details: caco-2, 2 h; outline: as §2
# [10] = tested on: Rattus norvegicus; test: Antiosteoporotic activity in Sprague-Dawley rat model of OVX-induced bone loss assessed as increase in thickness of trabeculae at 30 mg/kg, ig administered for 3 months with 1 day break after 6 consecutive days administration; assay type: functional, organism-based; outline: as §3
# [11] = Toxicity in BALB/c mouse assessed as effect on liver megakaryocyte at 50 to 100 mg/kg, ig administered for 14 days; assay type: organism-based; details: in vivo, po, 336 h, dose 50-100 mg/kg, time 14 day; outline: as §1
# [12] = Toxicity in BALB/c mouse assessed as inflammatory infiltration in liver at 50 to 100 mg/kg, ig administered for 14 days; assay type: organism-based; details: in vivo, po, 336 h, dose 50-100 mg/kg, time 14 day; outline: as §1
# [13] = Toxicity in BALB/c mouse assessed as necrosis in renal tubular epithelial cells at 50 to 100 mg/kg, ig administered for 14 days; assay type: organism-based; details: in vivo, po, 336 h, dose 50-100 mg/kg, time 14 day
# Outline: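 BALB/c mice, 10 per group: untreated blank group plus low (50 mg/kg) and high (100 mg/kg) dose groups, intragastric once daily for 14 days. Hair, behaviour and neurological signs monitored throughout. At day 14 mice were weighed and dissected. Kidney and liver tissue was fixed in 3 mm pieces, dehydrated through graded alcohol, cleared in xylene, embedded in paraffin, sectioned and examined histopathologically.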
# [14] = Solubility in PBS buffer at pH 7.4 assessed as precipitation of compound at 5000 nM; assay type: physicochemical; details: pH 7.4, 5 µM
# [15] = Solubility in PBS buffer at pH 7.4 assessed as precipitation of compound at 2500 nM; assay type: physicochemical; details: pH 7.4, 2.5 µM
# [16] = Solubility in PBS buffer at pH 7.4 assessed as precipitation of compound at 625 nM; assay type: physicochemical; details: pH 7.4, 0.625 µM
# [17] = Solubility in PBS buffer at pH 7.4 assessed as precipitation of compound at 312.5 nM; assay type: physicochemical; details: pH 7.4, 0.3125 µM
# [18] = Toxicity in BALB/c mouse assessed as effect on hair at 50 to 100 mg/kg, ig administered for 14 days; assay type: organism-based; details: in vivo, po, 336 h, dose 50-100 mg/kg, time 14 day; outline: as §1
# [19] = Toxicity in BALB/c mouse assessed as gait disturbance at 50 to 100 mg/kg, ig administered for 14 days; assay type: organism-based; details: in vivo, po, 336 h, dose 50-100 mg/kg, time 14 day; outline: as §1
# [20] = Toxicity in BALB/c mouse assessed as convulsion at 50 to 100 mg/kg, ig administered for 14 days; assay type: organism-based; details: in vivo, po, 336 h, dose 50-100 mg/kg, time 14 day; outline: as §1
# [21] = Hepatotoxicity in BALB/c mouse assessed as effect on serum AST level at 50 to 100 mg/kg, ig administered for 14 days; assay type: toxicity, organism-based; details: in vivo, po, 336 h, dose 50-100 mg/kg, time 14 day; outline: as §1
# [22] = Toxicity in BALB/c mouse assessed as effect on behavioral change at 50 to 100 mg/kg, ig administered for 14 days; assay type: organism-based; details: in vivo, po, 336 h, dose 50-100 mg/kg, time 14 day; outline: as §1
# [23] = Toxicity in BALB/c mouse assessed as fremitus at 50 to 100 mg/kg, ig administered for 14 days; assay type: organism-based; details: in vivo, po, 336 h, dose 50-100 mg/kg, time 14 day; outline: as §1
# [24] = Permeability across apical to basolateral side in human Caco-2 cells assessed as […] yellow leakage at 10 uM incubated for 2 hrs LC-MS/MS analysis; assay type: ADME, cell-based; details: caco-2, 2 h; outline: as §2
# [25] = Toxicity in BALB/c mouse assessed as effect on body weight at 50 to 100 mg/kg, ig administered for 14 days; assay type: organism-based; details: in vivo, po, 336 h, dose 50-100 mg/kg, time 14 day; outline: as §1
# [26] = Solubility in PBS buffer at pH 7.4 assessed as precipitation of compound at 156.25 nM; assay type: physicochemical; details: pH 7.4, 0.15625 µM
# [27] = tested on: Rattus norvegicus; test: Antiosteoporotic activity in Sprague-Dawley rat model of OVX-induced bone loss assessed as increase in number of trabeculae at 30 mg/kg, ig administered for 3 months with 1 day break after 6 consecutive days administration; assay type: functional, organism-based; outline: as §3
# [28] = Toxicity in BALB/c mouse assessed as hepatocyte nucleus mitosis at 50 to 100 mg/kg, ig administered for 14 days; assay type: organism-based; details: in vivo, po, 336 h, dose 50-100 mg/kg, time 14 day; outline: as §1
# [29] = Renal toxicity in BALB/c mouse assessed as effect on serum creatinine level at 50 to 100 mg/kg, ig administered for 14 days; assay type: organism-based; details: in vivo, po, 336 h, dose 50-100 mg/kg, time 14 day; outline: as §1
# [30] = Toxicity in BALB/c mouse assessed as hepatocyte necrotic foci at 50 to 100 mg/kg, ig administered for 14 days; assay type: organism-based; details: in vivo, po, 336 h, dose 50-100 mg/kg, time 14 day; outline: as §1
# [31] = molecular target: Runt-related transcription factor 2 (Mus musculus) (UniProt Q08775); test: Upregulation of Runx2 transcriptional activity in mouse MC3T3-E1 cells transfected with p6OSE2-luc at 100 uM incubated for 48 hrs by firefly luciferase reporter gene assay relative to control; assay type: cell-based; details: filed as activator
# Sequence of Runt-related transcription factor 2 (Mus musculus) (Q08775 whole entry): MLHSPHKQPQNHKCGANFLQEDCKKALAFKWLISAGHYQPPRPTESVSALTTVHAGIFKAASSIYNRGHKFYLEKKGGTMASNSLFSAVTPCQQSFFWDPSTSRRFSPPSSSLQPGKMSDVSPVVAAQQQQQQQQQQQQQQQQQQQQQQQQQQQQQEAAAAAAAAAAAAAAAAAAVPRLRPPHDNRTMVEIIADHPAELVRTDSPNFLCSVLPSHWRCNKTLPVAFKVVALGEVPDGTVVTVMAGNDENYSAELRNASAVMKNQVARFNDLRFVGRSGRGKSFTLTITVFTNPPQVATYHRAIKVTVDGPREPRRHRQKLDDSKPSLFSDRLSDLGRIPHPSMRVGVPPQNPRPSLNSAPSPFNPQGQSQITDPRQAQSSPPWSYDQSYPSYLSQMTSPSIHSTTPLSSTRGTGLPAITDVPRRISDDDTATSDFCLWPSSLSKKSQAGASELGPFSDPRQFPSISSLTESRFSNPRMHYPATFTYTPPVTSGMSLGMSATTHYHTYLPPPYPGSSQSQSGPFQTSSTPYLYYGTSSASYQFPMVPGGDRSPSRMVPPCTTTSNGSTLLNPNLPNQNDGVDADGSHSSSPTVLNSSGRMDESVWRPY
# Outline: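 MC3T3-E1 cells reverse-transfected in suspension with p6OSE2-luc (Runx2-responsive reporter), 100 ng DNA per well, 10^5 cells/ml in α-MEM with 10% FBS, 37 °C in CO2. After 24 h the medium was replaced with complete medium containing compound, with lovastatin as positive control. Firefly luciferase read after a further 48 h as relative luminescence units. Significance by Dunnett's test.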
# [32] = species: Danio rerio; test: Antiosteoporotic activity in Zebra fish model of dexamethasone-induced bone loss assessed as increase in BMP-2 expression at 1 uM incubated for 24 hrs in presence of dexamethasone by Western blot analysis; assay type: functional, organism-based
# Outline: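 Protein extracts were prepared from untreated, dexamethasone-treated and drug-treated (1 µM, 24 h) zebrafish, and BMP-2 protein was then assessed.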
# [33] = species: Danio rerio; test: (§4) Antiosteoporotic activity in Zebra fish model of dexamethasone-induced bone loss assessed as increase in bone mineralization by measuring increase in integrated optical density 6hpf embryo treated for 72 hrs with dexamethasone followed by incubation with drug and measured after 6 days post-fertilization by alizarin dye based imaging analysis; assay type: functional, organism-based; details: dose 1-25 µM, time 3.0 day
# Outline: (§5)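 AB-line zebrafish embryos at 6 hpf held in dexamethasone solution for 72 h, then exposed to drug, and cultured to 6 dpf. Larvae stained with alizarin red, rehydrated, decolorised and photographed. Stained area and integrated optical density were summed over the left-flank branchial bones: cleithrum, compass, opercle and branchiostegal rays. Values expressed relative to untreated controls set at 1.00.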
# [34] = species: Danio rerio; test: as §4, with “at 1 to 25 uM” for “by measuring increase in integrated optical density”; assay type: functional, organism-based; details: dose 1-25 µM, time 3.0 day; outline: as §5
structure (smiles),measurement,setting,value
CCOC(=O)c1cc2ccc(OC)cc2o1,Activity,[1],Non-Toxic
same,"Papp A→B at 2 h, 10 µM",[2],< 0.00247 ×10⁻⁶ cm/s
same,Activity,[3],Active
same,Activity,[4],Non-Toxic
same,Activity,[5],Non-Toxic
same,solubility,[6],Insoluble
same,Activity,[7],Active
same,Activity,[8],Active
same,Activity,[9],373 Ω·cm²
same,Activity,[10],Active
same,Activity,[11],Toxic
same,Activity,[12],Toxic
same,Activity,[13],Toxic
same,solubility,[14],Insoluble
same,solubility,[15],Insoluble
same,solubility,[16],Soluble
same,solubility,[17],Soluble
same,Activity,[18],Non-Toxic
same,Activity,[19],Non-Toxic
same,Activity,[20],Non-Toxic
same,Activity,[21],Non-Toxic
same,Activity,[22],Non-Toxic
same,Activity,[23],Non-Toxic
same,Activity,[24],0.152%
same,Activity,[25],Non-Toxic
same,solubility,[26],Soluble
same,Activity,[27],Active
same,Activity,[28],Toxic
same,Activity,[29],Non-Toxic
same,Activity,[30],Toxic
COc1ccc2cc(C(=O)NCCN(C)C)oc2c1,Activity,[3],Active
same,Activity,[31],267%
same,Activity,[7],Active
same,Activity,[8],Active
same,Activity,[10],Active
same,Activity,[32],Active
same,Activity,[33],Dose-dependent effect
same,Activity,[34],Active
same,Activity,[27],Active

# Reference: ChEMBL document CHEMBL4765342, “Substituted benzothiophene and benzofuran derivatives as a novel class of bone morphogenetic Protein-2 upregulators: Synthesis, anti-osteoporosis efficacies in ovariectomized rats and a zebrafish model, and ADME properties” (Eur J Med Chem, 2020)
